A selection: hits, their analogues and other compounds. The true share with any hit is near 1.1%.
CAL PDZ FP-1: inhibitors of human CAL PDZ peptide binding; Q9HD26; purified CAL PDZ, TMR-peptide fluorescence polarization, 1 h; inhibition, % at 20 µM; 330,000 compounds, 0.02% hits;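 active means highest replicate inhibition of at least 40%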;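 further: plate controls were DMSO neutral control wells for no effect and unlabeled competitor peptide control wells for full effect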
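Material – purified CerCALP PDZ construct · Detection – FP readout, S and P plane fluorescence · Measure – percent inhibition from loss of millipolarization · Controls – unlabelled peptide for full inhibition, DMSO wells as neutral · Probe or stimulus – TMR-labelled reporter peptide T*-PRC34 bound in PDZ groove · Times – 1 h at RT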
Rin1-Abl PPI inh: blocks binding of human Rin1 to Abl | inhibition, % at 7.35 µM | 360,000 compounds, 0.4% hits | TR-FRET Rin1/Abl binding, biochemical; in the data active means inhibition above about 5%, passing the limit was not always enough
PDI inh: blocks human protein disulfide isomerase activity | P07237 | PDI insulin aggregation turbidity, A650, 90 min | inhibition, % at 10 µM | 350,000 compounds, 0.052% hits | AID 588391;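 active means mean inhibition across replicates of 30% or more, whatever share of single replicates reach that level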
CAL PDZ FP-2: inhibitors of human CAL PDZ peptide binding | 300,000 compounds, 0.92% hits | purified CAL PDZ, TMR-peptide fluorescence polarization, 1 h | inhibition, % at 24.9 µM | Q9HD26 | AID 602252;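 active means mean inhibition of at least 30% with at least half of replicates also reaching 30%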;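 further: 0% = DMSO neutral control and 100% = excess unlabeled competitor peptide PRC23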
ERAP1 HTS inh: ERAP1 (human) enzyme inhibition; recombinant ERAP1, Leu-AMC fluorescence, 60 min; inhibition, % at 10.7 µM; Q9NZ08; 340,000 compounds, 0.15% hits; AID 652197;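 active means mean replicate inhibition of at least 30%, or all replicates individually reaching that 30% level; inactive means mean below 30% and not every replicate reaching it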;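 further: 0% = neutral control wells and 100% = L-leucinethiol positive control wells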
ERp5 block: inhibitors of human ERp5; ERp5 insulin aggregation, absorbance 650 nm, 90 min; inhibition, % at 9.99 µM; 350,000 compounds, 0.05% hits; AID 651711;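 active means mean replicate inhibition above about 25%, with every replicate also reaching it, limit read from the data, passing the limit was not always enough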
Numbers without * were called inactive; ? = inconclusive; / = not tested or not shown; + = active, no number; ! = a repeat was not active.

SMILES	CAL PDZ FP-1	Rin1-Abl PPI inh	PDI inh	CAL PDZ FP-2	ERAP1 HTS inh	ERp5 block
C[N+]1(CC(=O)OCCCc2ccccc2)CCCC1	-1.6	-1.4	-3.9	-1.0	77.0*	3.8
Cc1ccc(S(=O)(=O)NN2C(=O)/C(=C/c3cccc(F)c3)SC2=S)cc1	-5.7	-0.2	-2.9	33.1*	7.7	2.4
COc1cc(/C=N/Nc2nc(C)cc(C)n2)cc(OC)c1OC	14.1	-2.9	2.6	75.5*	-0.3	-4.5
Cc1ccc(N(CC(=O)NC2CCCCC2)C(=O)Cn2nnc(-c3ccc(C)o3)n2)cc1	16.6	-0.8	1.5	-8.5	-0.2	2.5
COc1cc(/C=C2\SC(=S)N(NS(=O)(=O)c3ccc(C)cc3)C2=O)ccc1O	-6.3	1.6	?	-9.1	5.3	-5.8
CCC(=NCCc1ccccc1)C1=C(O)CCC1=O	-0.7	3.1	-11.5	64.4*	/	/
COc1ccc(OC)c(NC(=O)CSc2ccc3ccccc3c2)c1	-1.6	3.7	3.4	-3.2	/	/
O=C1CSC(=S)N1Nc1ccccc1	28.3	2.8	0.5	52.6*	0.4	0.3
O=C1CCCN1CC(O)CS(=O)(=O)Cc1ccccc1 (centres undefined)	/	1.9	-1.2	46.0*	1.0	-1.2
C[C@H]1CN([C@@H](C)CO)C(=O)c2cccc(NS(=O)(=O)c3ccccc3)c2O[C@H]1CN(C)S(=O)(=O)c1cccs1	/	/	/	/	-1.9	2.0
C[C@@H]1CN([C@H](C)CO)C(=O)Cc2cc(NS(C)(=O)=O)ccc2O[C@H]1CN(C)C(=O)Nc1ccc(C(F)(F)F)cc1	/	/	/	/	4.5	1.3
Cc1nn(Cc2c(Cl)cccc2Cl)c(C)c1NC(=O)c1sc2ccccc2c1Cl	0.5	-1.4	3.5	-2.2	/	/
COCCn1c(C)cc(C2=NNC(=Nc3ccccc3)SC2)c1C	-1.1	-0.4	-6.4	+	/	/
CCOC(=O)c1c(NC(=O)C2CCCCC2)sc2c1CCN(CC)C2	-0.7	-1.3	/	45.4*	7.3	0.9
C[C@H]1CN([C@@H](C)CO)C(=O)c2c(c3ccccc3n2C)-c2ccccc2CO[C@@H]1CN(C)C(=O)Nc1ccc2c(c1)OCO2	/	/	/	/	1.8	-1.7
O=C(C1=C(O)C(=O)N(CC2CCCO2)C1c1ccccc1)c1ccco1 (centres undefined)	-1.3	-0.2	5.3	-3.1	3.4	4.0
Cc1cc(OCC(=O)Nc2nnc(C3CC3)s2)ccc1C(C)C	-0.2	1.8	6.2	44.6*	-1.0	5.2
CN(C)c1c([N+](=O)[O-])cc(N2C(=O)C=CC2=O)cc1[N+](=O)[O-]	-0.9	-0.8	6.2	36.5*	/	/
CCc1noc(C)c1C(=O)N(CCOC)c1c(N)n(CC(C)C)c(=O)[nH]c1=O	0.3	-0.9	10.2	38.0*	95.2*	0.0
CC(=O)OCCCCCCCCCCC[N+]1(C)CCCCC1	0.2	1.5	5.0	-0.2	88.0*	-4.9
Cc1ccc(OCC(=O)N2CCOCC2)c([N+](=O)[O-])n1	-2.1	-1.9	2.0	-1.6	-7.3	6.4
Cc1ccc(C(=O)NC(=S)NCC(=O)c2ccccc2)cc1	/	4.3	1.8	33.1*	/	/
Cc1nc(/C(N)=N/OC(=O)c2ccccc2Cl)c(C(F)(F)F)o1	-1.2	0.1	9.2	68.4*	-0.3	-3.0
C[C@@H]1CN([C@@H](C)CO)C(=O)Cc2cc(NC(=O)Cc3ccccc3)ccc2O[C@H]1CN(C)C(=O)Nc1ccc(C(F)(F)F)cc1	/	/	/	/	-1.7	-1.8
CCOc1ccc(S(=O)(=O)N2CN3CCN(C3)C2)cc1	-0.3	-0.7	-1.9	62.5*	0.6	2.3
SMILES	CAL PDZ FP-1	Rin1-Abl PPI inh	PDI inh	CAL PDZ FP-2	ERAP1 HTS inh	ERp5 block
COc1ccc(S(=O)(=O)N(C)C[C@@H]2Oc3cc(C#CC4CC4)ccc3S(=O)(=O)N([C@H](C)CO)C[C@@H]2C)cc1	/	/	/	/	3.2	5.8
C[C@@H]1CCCCO[C@@H](CN(C)C(=O)Cc2ccccc2)[C@@H](C)CN([C@H](C)CO)C(=O)c2cc(NC(=O)Nc3ccc4c(c3)OCO4)ccc2O1	/	/	/	/	-4.3	0.2
O=C(C[C@@H]1CC[C@H]2[C@@H](COC[C@@H](O)CN2C(=O)Nc2ccc(Cl)c(Cl)c2)O1)NC1CCC1	/	/	/	/	0.1	-1.2
O=C(CNCC(=O)Nc1ccc(F)c(F)c1F)Nc1ccc(F)c(F)c1F	/	3.4	9.1	-9.0	0.8	4.9
CSc1ncc(CN2CCN(C3CCCC3)C(CCO)C2)cn1 (centres undefined)	-3.4	2.1	0.4	30.6*	/	-2.5
COC(=O)[C@@H]1[C@@H](CO)[C@@H]2Cn3c(ccc(-c4ccccc4F)c3=O)[C@@H]2N1C(=O)CC1CC1	/	/	/	/	0.2	4.7
CN1CCN(C(=O)C[C@@H]2CC[C@H]3[C@@H](COC[C@H](O)CN3CC3CC3)O2)CC1	/	/	/	/	-1.6	2.4
COc1cc2c(cc1OC)CN(CC(=O)Nc1cccc([N+](=O)[O-])c1)CC2	-1.0	-0.9	-0.1	-4.3	-1.6	1.3
COc1cc(C(=O)NCC(=O)OCC(=O)c2ccc[nH]2)cc(OC)c1OC	-0.5	-0.6	0.6	61.0*	/	/
COc1ccc(OC)c(C(=O)CSc2nnnn2C)c1	-2.9	2.4	-0.4	-1.1	/	/
O=C(Nc1cccc(F)c1)N1C[C@@H]2[C@H](c3ccccc31)[C@@H](CO)N2C(=O)c1cccnc1	/	/	/	/	-0.8	-1.0
COC(=O)c1ccc(CN2CC(=O)N3[C@H](CO)[C@@H](c4ccc(-c5ccccc5F)cc4)[C@@H]3C2)cc1	/	/	/	/	2.6	-1.9
CC(=O)n1nc(-c2ccccc2)nc1NCc1cccs1	7.5	-5.0	4.1	71.6*	-1.4	5.2
CC[N+]1(CC(O)COC2CC(C)CC(C)(C)C2)CCOCC1 (centres undefined)	-0.1	-1.5	1.7	1.7	107.5*	2.9
COc1ccc(C)cc1N(CC(=O)NC1CCCC1)C(=O)Cn1nnc(-c2ccc(C)o2)n1	0.3	-1.2	-4.2	103.2*	-3.0	-0.4
CCc1c(C)c(C#N)c2nc3ccccc3n2c1NCC1CCCO1 (centres undefined)	0.2	-4.3	1.7	31.5*	/	/
CN1CCN(C(=O)CSc2nc(-c3cccs3)cc(-c3cccs3)c2C#N)CC1	-3.7	-5.4	-7.9	-4.6	/	/
Cc1ccc(Cn2ccc(NC(=O)c3cc(-c4ccccc4)on3)n2)cc1	-3.0	-3.6	-0.1	-7.3	2.6	-6.9
COc1cc(/C=C(\C#N)C(=O)NCc2ccccc2)ccc1OCc1ccc(C(=O)O)cc1	-1.5	-0.3	0.9	-0.8	/	4.4
CCOC(=O)C1=C(C)NC(C)=C(C(=O)OCC)C1c1ccc(Br)o1	-1.6	-0.1	0.7	178.6*	0.2	0.9
CNC(=O)c1c(C)nc(SCC(=O)NCc2ccc(OC)cc2)c(C#N)c1-c1ccco1	0.4	0.6	-2.4	54.8*	/	/
C[C@@H]1CN([C@H](C)CO)C(=O)Cc2cc(NS(=O)(=O)c3ccc(F)cc3)ccc2O[C@@H]1CN(C)S(=O)(=O)c1cn(C)cn1	/	/	/	/	1.8	26.9*

Bioassay records as filed in PubChem BioAssay.
